# In the library only some 3% were active in any assay of this set; here they are far more common.
# iPSC survival up = enhancers of single-cell hiPSC survival, primary screen, ATPlite luminescence; 100% = ROCK inhibitor wells, 0% = DMSO; survival enhancement, % at 20 µM; 0.044% of 360,000 active; in the data active = survival enhancement above about 18%;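 also: cells exposed to compounds for 16 hours before the ATP read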
# MIN6 prolif-1 = inducers of MIN6 beta-cell proliferation, primary screen, ATP luminescence, uHTS | 0.29% of 330,000 active | proliferation, % at 10 µM | AID 2380, 2010 | MIN6 cells proliferation, ATPlite luminescence, 48 h; cells starved in 0.2% serum; 100% = growth in 10% serum;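 active = compounds whose signal lies at least 3.5 SD above the mean of all wells on their plate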;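 also: 0% = DMSO-treated cells in low-serum medium and 100% = 10% serum control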
# Exocytosis inh = LAMP-1 surface exposure blockers, TALL-104 cells – cell-based, flow cytometry, MLPCN library, primary screen | TALL-104 LAMP-1 surface exposure; cells stimulated with thapsigargin and PMA | 0.66% of 360,000 active | AID 651702, 2012 | inhibition, % at 10 µM;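 active = inhibition above about 55%, limit read from the data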
# MPTP block = mitochondrial permeability transition pore inhibitors, primary screen, biochemical, isolated mouse mitochondria, absorbance. 1.4% of 360,000 active. inhibition, % at 10 µM. Ca2+ swelling absorbance, 30 min;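 active = inhibition of 50% or more, scaled per plate between neutral and stimulator controls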;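 also: 0% = DMSO wells given calcium and 100% = 1 mM EGTA wells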
# Apaf1 inhib = inhibitors of human Apaf-1 apoptosome, primary screen, biochemical, DEVD-Rh110 fluorescence, uHTS; Apoptotic protease-activating factor 1 (Homo sapiens), O14727; reconstituted apoptosome caspase-3 activity; inhibition, % at 20 µM; 0.71% of 330,000 active; active = inhibition of at least 40% at 20 µM;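 also: plate controls were DMSO wells for no effect and DEVD-CHO caspase inhibitor wells for full effect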
#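 Material: biochemical Apaf-1 apoptosome reconstitution. Medium: Hepes buffer, pH 7.5. Also added: cytochrome c activation, bis-DEVD rhodamine 110 substrate. Timing: 30 min compound preincubation, 50 min activation, room temperature. Measured by: rhodamine 110 fluorescence at Ex 480/Em 540 nm.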
# UBC13 inh = UBC13 polyubiquitin chain formation inhibitors, primary screen, biochemical, TR-FRET, uHTS. Ubiquitin-conjugating enzyme E2 N (Homo sapiens), P61088. inhibition, % at 20 µM. 0.47% of 330,000 active; in the data active = inhibition above about 45%, passing the limit was not always enough
# Target sequence (P61088 whole entry, looked up): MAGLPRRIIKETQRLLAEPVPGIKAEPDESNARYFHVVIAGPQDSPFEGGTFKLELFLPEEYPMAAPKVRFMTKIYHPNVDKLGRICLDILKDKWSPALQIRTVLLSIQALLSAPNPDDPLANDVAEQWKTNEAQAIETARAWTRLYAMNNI
# MIN6 prolif-2 = inducers of beta-cell proliferation in MIN6, confirmation, MIN6 cells, mouse; shares compounds with MIN6 prolif-1; ATPlite luminescence, 48 h; cells kept in 0.2% serum; scaled between 0.2% and 10% serum; proliferation increase, % at 50 µM; 920 tested, under 10 active; AID 463095, 2010;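 active = proliferation increase above 40% at any of the four tested concentrations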
# * = called active by the depositor; ? = inconclusive; . = no result shown.
SMILES,iPSC survival up,MIN6 prolif-1,Exocytosis inh,MPTP block,Apaf1 inhib,UBC13 inh,MIN6 prolif-2
COc1ccc(C(CNC(=O)CCNC(=O)c2ccc(Br)cc2)N2CCOCC2)cc1 (configuration not stated),2,12*,-4,-1,4,0,-2
OC[C@@H]1CN(Cc2cccnc2)C[C@H](n2cnc3c(N4CCCC4)ncnc32)O1,-2,.,-6,0,.,.,.
O=C(c1ccc(S(=O)(=O)Cc2ccccc2F)c([N+](=O)[O-])c1)N1CCCCCC1,0,-2,-1,1,-1,-10,.
CC(=O)Nc1nc(Cn2nnc(-c3ccc4c(c3)OCO4)n2)nc(N(C)C)n1,0,8.8*,1,-1,-12,-2,2
CCOC(=O)Cc1cc(=O)n2[nH]c(C)c(-c3ccccc3)c2n1,3,6.1*,-2,-1,1,10,-3
O=C(COC(=O)c1ccc2[nH]c3c(c2c1)CCCC3)Nc1ccccc1Cl,0,9.6*,-4,0,1,14,-1
O=C(NC1CCCCCC1)C1CCN(S(=O)(=O)c2ccc(F)cc2)CC1,-1,6.5*,-4,0,-21,5,1
COc1ccc(Nc2nc(N)nc(CSc3nc(C)cc(C)n3)n2)cc1,3,3,0,-2,-6,4,.
COC(=O)CCC(=O)N1CCCC(N2CCN(c3ccc(OC)cc3)CC2)C1 (configuration not stated),0,1,2,0,10,-7,.
O=C(NC(c1ccc(Cl)cc1)c1ccccn1)C1CCN(CCOc2ccc(Cl)cc2Cl)CC1 (configuration not stated),1,.,19,1,.,.,.
O=C(NN1C(=O)/C(=C/c2cc([N+](=O)[O-])ccc2O)SC1=S)c1ccccc1O,.,-5,.,.,-5,-17,.
COc1ccc(CCNC(=O)C2CCCN2S(=O)(=O)c2cccc3nsnc23)cc1OC (configuration not stated),0,-4,-3,0,-13,-3,.
COc1ccc(-c2ccc(N3C(c4ccsc4)=Cc4ccc(F)cc4C3c3c[nH]c4ccccc34)cc2)cc1 (configuration not stated),-1,.,2,2,.,.,.
COc1ccc(NS(=O)(=O)c2ccc(N3CCOCC3)c(NC(=O)c3cccc(F)c3)c2)cc1,2,-1,4,18,3,-6,.
O=C1NC(c2ccc(Br)cc2)Oc2ccccc21 (configuration not stated),0,6.4*,-7,1,6,1,-2
Cc1ccc(S(=O)(=O)N2CCOC23CCN(C(=O)c2ccccc2Br)CC3)cc1,0,13*,8,0,12,-2,-6
COc1ccc(-c2cnnn2-c2ccc(N)cc2)cc1OC,2,7.6*,0,-2,-7,5,5
CCNC(=S)Nc1cc(C)ccn1,-1,0.0*,-3,-4,-12,3,2
COCC(C)n1c(SCC(=O)N2CC(=O)Nc3ccccc32)nc2ccccc2c1=O (configuration not stated),-3,11*,-11,0,3,0,1
COCCNC(=S)NN(c1ccccc1)c1ccccc1,0,9.0*,-2,-1,5,5,-4
CC(=O)c1ccc(Sc2ccccc2)cc1,6,1,4,2,1,?,.
CC(=O)CCc1ccc(OCCCOc2cccc3cccnc23)cc1,0,5.7*,-2,1,8,4,-6
Cc1cc(C)c(S(=O)(=O)c2ccccc2)c(Cl)n1,0,4.9*,2,0,7,-2,-1
CC1CCCCN1C(=O)COC(=O)c1cc([N+](=O)[O-])ccc1N (configuration not stated),0,15*,8,-1,3,3,1
COc1ccccc1N1CCN(C(=O)c2cc3c(=O)n4ccccc4nc3s2)CC1,0,13*,-11,-1,9,-9,3
SMILES,iPSC survival up,MIN6 prolif-1,Exocytosis inh,MPTP block,Apaf1 inhib,UBC13 inh,MIN6 prolif-2
O=C(CCN1C(=O)/C(=C/c2ccccc2)SC1=S)NNC(=O)c1ccncc1,-1,0,-2,7,0,0,.
C#CCN(Cc1ccco1)C(=O)c1ccc(OC2CCN(Cc3ccccn3)CC2)cc1,0,-1,3,0,12,-6,.
COC(=O)c1ccc(S(=O)(=O)NCc2cccc(OC)c2)n1C,4,5.5*,-2,-2,-17,-2,0
CC(C)NC(=S)N=Nc1c(O)[nH]c2ccc([N+](=O)[O-])cc12,1,-4,2,-4,-17,?,.
COc1cccc(C(C(=O)NC(C)(C)C)N(C(=O)CCC(=O)Nc2cc(C)on2)C(C)(C)C)c1OC (configuration not stated),-3,5.2*,-3,-3,-6,6,-1
CC(C)(Oc1ccc(Cl)cc1)C(=O)Nc1c2c(nn1C(C)(C)C)CS(=O)(=O)C2,0,15*,2,0,6,-1,3
NS(=O)(=O)c1ccc(CNC(=O)c2cc(=O)[nH]c3ccccc23)cc1,1,6.5*,-13,0,8,8,0
CC(C)Oc1cc(C(=O)NC2CCCCC2)c2ccccc2n1,0,-2,-4,0,15,-4,.
CC1(C)CNC(=O)CC(C)(C)N1O,1,6.6*,0,0,-9,2,-4
O=C(Cc1csc(NC(=O)Nc2ccc(Cl)cc2)n1)NCc1ccccn1,0,-3,-5,18,3,6,.
CCc1nn(C(CC)C(=O)NCc2cccc(OC)c2OC)c(=O)c2cc3occc3n12 (configuration not stated),0,14*,19,-1,-4,-4,-6
COCCn1c(SCCCc2ccccc2)nc2c1c(=O)[nH]c(=O)n2C,-1,5.5*,3,-2,14,-7,-5
O=C(COc1coc(CN2CCN(Cc3ccccc3)CC2)cc1=O)Nc1ccccc1,0,2,-2,-1,5,-3,.

# High-throughput results deposited in PubChem BioAssay by several laboratories.
